Test results reported in ChEMBL document CHEMBL1772995, “Targeting the c-Kit Promoter G-quadruplexes with 6-Substituted Indenoisoquinolines” (ACS Med Chem Lett, 2010).
Structures can show the parent of a compound that is named as a salt. Active and inactive are the calls of the source. The calls are words filed in the database; no cut-off is given here.

Key:
Nucleic Acid [1] = experiment: Binding affinity to double stranded-DNA (50-FAM-TAT AGC TAT A-HEG-TAT AGC TAT A-TAMRA-30) assessed as change in melting temperature at 1 uM by FRET-melting assay (reference value: 62.7 degC); type: nucleic-acid assay
Summary of the method: (§1)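 Dual FAM/TAMRA-labelled oligonucleotides diluted in 60 mM potassium cacodylate, pH 7.4, annealed at 400 nM (94 °C for 10 min, cooled to room temperature at 0.1 °C/min), then mixed 1:1 with ligand solution to 200 nM DNA final. Melting read with excitation at 483 nm and emission at 533 nm, in triplicate. ΔTm taken across a range of ligand concentrations, with the ligand level giving half-maximal ΔTm also derived.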

Nucleic Acid [2] = experiment: Binding affinity to human telomeric (5'-FAM-GGGTTAGGGTTAGGGTTAGGG-TAMRA-3') DNA assessed as concentration required to cause half maximal change in melting temperature by FRET-melting assay (reference value: 59.4 degC); type: nucleic-acid assay; summary of the method: as §1
cells = type: functional, cell-based; settings: Homo sapiens, GIST882, 96 h
Nucleic Acid [3] = experiment: Binding affinity to human telomeric (5'-FAM-GGGTTAGGGTTAGGGTTAGGG-TAMRA-3') DNA assessed as change in melting temperature at 1 uM by FRET-melting assay (reference value: 59.4 degC); type: nucleic-acid assay; summary of the method: as §1
Nucleic Acid [4] = experiment: Binding affinity to human c-KIT2 (5'-FAM-GGGCGGGCGCGAGGGAGGGG-TAMRA-3') DNA assessed as concentration required to cause half maximal change in melting temperature by FRET-melting assay (reference value: 72.7 degC); type: nucleic-acid assay; summary of the method: as §1
Nucleic Acid [5] = experiment: Binding affinity to human c-KIT2 (5'-FAM-GGGCGGGCGCGAGGGAGGGG-TAMRA-3') DNA assessed as change in melting temperature at 1 uM by FRET-melting assay (reference value: 72.7 degC); type: nucleic-acid assay; summary of the method: as §1
Nucleic Acid [6] = experiment: Binding affinity to human c-KIT1 (5'-FAM-GGGAGGGCGCTGGGAGGAGGG-TAMRA-3') DNA assessed as concentration required to cause half maximal change in melting temperature by FRET-melting assay (reference value: 54.4 degC); type: nucleic-acid assay; summary of the method: as §1
HT-29 = experiment: cells; type: functional, cell-based; settings: Homo sapiens, HT-29, 96 h
Nucleic Acid [7] = experiment: Binding affinity to double stranded-DNA (50-FAM-TAT AGC TAT A-HEG-TAT AGC TAT A-TAMRA-30) assessed as concentration required to cause half maximal change in melting temperature by FRET-melting assay (reference value: 62.7 degC); type: nucleic-acid assay; summary of the method: as §1
Nucleic Acid [8] = experiment: Binding affinity to human c-KIT1 (5'-FAM-GGGAGGGCGCTGGGAGGAGGG-TAMRA-3') DNA assessed as change in melting temperature at 1 uM by FRET-melting assay (reference value: 54.4 degC); type: nucleic-acid assay; summary of the method: as §1
[9] = biological target: Mast/stem cell growth factor receptor Kit (Homo sapiens) (UniProt P10721); experiment: Inhibition of c-Kit mRNA expression in human GIST882 cells at 20 uM after 24 hrs by […] RT-PCR analysis relative to control; type: functional, cell-based
Chain of Mast/stem cell growth factor receptor Kit (Homo sapiens) (P10721 whole entry): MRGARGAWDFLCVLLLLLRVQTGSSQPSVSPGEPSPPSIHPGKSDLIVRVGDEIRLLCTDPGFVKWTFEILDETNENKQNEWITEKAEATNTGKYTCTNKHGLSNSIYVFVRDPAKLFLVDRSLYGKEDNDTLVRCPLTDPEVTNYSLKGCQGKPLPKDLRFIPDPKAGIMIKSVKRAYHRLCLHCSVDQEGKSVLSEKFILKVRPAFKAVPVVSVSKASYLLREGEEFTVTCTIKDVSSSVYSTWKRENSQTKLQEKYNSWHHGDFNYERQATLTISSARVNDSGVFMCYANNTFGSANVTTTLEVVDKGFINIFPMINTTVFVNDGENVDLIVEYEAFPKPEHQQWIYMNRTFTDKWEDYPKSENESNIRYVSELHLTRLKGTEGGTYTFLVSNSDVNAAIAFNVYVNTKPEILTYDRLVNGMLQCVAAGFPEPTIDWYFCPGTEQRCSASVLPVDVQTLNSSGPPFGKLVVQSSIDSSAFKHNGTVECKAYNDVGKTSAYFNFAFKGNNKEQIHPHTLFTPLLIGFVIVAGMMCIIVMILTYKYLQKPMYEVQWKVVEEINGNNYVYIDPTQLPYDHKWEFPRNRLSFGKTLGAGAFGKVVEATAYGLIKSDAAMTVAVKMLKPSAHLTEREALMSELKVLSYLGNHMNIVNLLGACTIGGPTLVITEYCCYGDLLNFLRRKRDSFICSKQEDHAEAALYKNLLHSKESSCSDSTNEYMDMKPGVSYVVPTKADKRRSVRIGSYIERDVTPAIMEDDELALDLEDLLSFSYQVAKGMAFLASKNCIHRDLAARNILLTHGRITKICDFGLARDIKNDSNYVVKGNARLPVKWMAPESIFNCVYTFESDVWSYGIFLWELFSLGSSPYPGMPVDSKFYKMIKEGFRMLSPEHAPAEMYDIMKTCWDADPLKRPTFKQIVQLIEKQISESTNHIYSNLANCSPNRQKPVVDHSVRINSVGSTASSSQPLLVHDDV
Summary of the method: (§2)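 GIST882 cells grown in RPMI 1640 with 10% FBS. 1 × 10^6 cells seeded in T25 flasks and treated 24 h with 0.8, 4 or 20 μM ligand, or DMSO control. Total RNA extracted; cDNA made from 1 μg RNA with oligo dT (55 °C, 1 h). qPCR annealing at 64 °C, single amplicon checked by melt curve. KIT mRNA normalised to β-actin or YWHAZ and given as % of control. Two independent experiments, each in triplicate.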

[10] = Toxicity in human GIST882 cells expressing c-Kit at 20 uM after 24 hrs; type: cell-based; settings: gist882, 24 h
[11] = biological target: Mast/stem cell growth factor receptor Kit (Homo sapiens) (UniProt P10721); experiment: Inhibition of c-Kit protein expression in human GIST882 cells after 24 hrs by immunoblotting; type: functional, cell-based
Summary of the method: (§3)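 GIST882 cells (1 × 10^6 per T25 flask) treated 24 h with 0.8, 4 or 20 μM ligand, or DMSO control. Lysed in RIPA buffer with protease and phosphatase inhibitors; 10–20 μg protein run on 8–16% SDS-PAGE, transferred to nitrocellulose and probed with anti-KIT. β-actin used as loading control; enhanced-luminescence detection.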

[12] = biological target: Mast/stem cell growth factor receptor Kit (Homo sapiens) (UniProt P10721); experiment: Inhibition of c-Kit mRNA expression in human GIST882 cells after 24 hrs by […] RT-PCR analysis; type: functional, cell-based; summary of the method: as §2
[13] = biological target: Mast/stem cell growth factor receptor Kit (Homo sapiens) (UniProt P10721); experiment: Inhibition of c-Kit mRNA expression in human GIST882 cells at 4 uM after 24 hrs by […] RT-PCR analysis relative to control; type: functional, cell-based; summary of the method: as §2
[14] = biological target: Mast/stem cell growth factor receptor Kit (Homo sapiens) (UniProt P10721); experiment: Inhibition of c-Kit protein expression in human GIST882 cells at 20 uM after 24 hrs by immunoblotting; type: functional, cell-based; summary of the method: as §3

| deltaTm (Nucleic Acid [1]) | Activity (Nucleic Acid [2]) | IC50 (cells) | deltaTm (Nucleic Acid [3]) | Activity (Nucleic Acid [4]) | deltaTm (Nucleic Acid [5]) | Activity (Nucleic Acid [6]) | IC50 (HT-29) | Activity (Nucleic Acid [7]) | deltaTm (Nucleic Acid [8]) | inhibition [9] | inhibition [11] | inhibition [12] | inhibition [13] | inhibition [14] | SMILES | Activity [10] |
| --- | --- | --- | --- | --- | --- | --- | --- | --- | --- | --- | --- | --- | --- | --- | --- | --- |
| 0.6 K | > 10 µM | > 50 µM | 4.8 K | 4.4 µM | 3.9 K | 8.9 µM | > 50 µM | > 10 µM | 8.7 K |  |  |  |  |  | O=C1c2ccccc2-c2c1c1ccccc1c(=O)n2CCCN1CCOCC1 |  |
| 4 K | 1.63 µM | 5 µM | 14.4 K | 0.72 µM | 14.4 K | 0.93 µM | 0.4 µM | 9 µM | 23.7 K |  |  |  |  |  | O=C1c2ccccc2-c2c1c1ccccc1c(=O)n2CCCN1CCCC1 |  |
| 3.9 K | 1.6 µM | 4.1 µM | 13 K | 0.69 µM | 13 K | 0.95 µM | 0.3 µM | > 10 µM | 20.1 K | 89% | Dose-dependent effect | Dose-dependent effect | 67% | Active | CN(C)CCCn1c2c(c3ccccc3c1=O)C(=O)c1ccccc1-2.Cl | Toxic |
| 0 K | > 10 µM | 23 µM | 6.3 K | 0.62 µM | 13.2 K | > 10 µM | 2.2 µM | > 10 µM | 11.7 K |  |  |  |  |  | O=C1c2ccccc2-c2c1c1ccccc1c(=O)n2CCCn1ccnc1 |  |
| 1.7 K | 0.98 µM | 13.9 µM | 17.6 K | 0.84 µM | 12.2 K | 0.59 µM | 0.7 µM | > 10 µM | 25.9 K |  |  |  |  |  | CN1CCN(CCCn2c3c(c4ccccc4c2=O)C(=O)c2ccccc2-3)CC1 |  |

| SMILES | deltaTm (Nucleic Acid [1]) | Activity (Nucleic Acid [2]) | IC50 (cells) | deltaTm (Nucleic Acid [3]) | Activity (Nucleic Acid [4]) | deltaTm (Nucleic Acid [5]) | Activity (Nucleic Acid [6]) | IC50 (HT-29) | Activity (Nucleic Acid [7]) | deltaTm (Nucleic Acid [8]) | inhibition [9] | inhibition [11] | inhibition [12] | inhibition [13] | inhibition [14] | Activity [10] |
| --- | --- | --- | --- | --- | --- | --- | --- | --- | --- | --- | --- | --- | --- | --- | --- | --- |
| Cc1ccc(NC(=O)c2ccc(CN3CCN(C)CC3)cc2)cc1Nc1nccc(-c2cccnc2)n1 [IMATINIB MESYLATE] |  |  | 1.7 µM |  |  |  |  |  |  |  |  |  |  |  |  |  |
